# ChEMBL document CHEMBL4396897, “Potent 5-Cyano-6-phenyl-pyrimidin-Based Derivatives Targeting DCN1-UBE2M Interaction” (J Med Chem, 2019)
# The source made the active and inactive calls. The calls are words filed in the database; no cut-off is given here.
# What was measured:
# [1] = tested on: A549; assay: Induction of apoptosis in human A549 cells assessed as early apoptotic cells at 5 uM after 48 hrs by Annexin V-FITC/propidium iodide staining based flow cytometry (reference value: 3.63%); type: functional
# [2] = tested on: TE-1; assay: Antiproliferative activity against human TE1 after 72 hrs by MTT assay; type: functional, cell-based
# Procedure, shortened: (§1)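 MTT viability assay: cells seeded at 2~5×10^3 per well, exposed to serial dilutions of compound for 72h, then MTT (5 mg/mL in PBS) added for 4h at 37°C. Formazan dissolved in DMSO and read at 490nm. IC50 reported as mean ± SD of three independent experiments.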
# [3] = tested on: A549; assay: Induction of apoptosis in human A549 cells assessed as viable cells at 10 uM after 48 hrs by Annexin V-FITC/propidium iodide staining based flow cytometry (reference value: 92.9%); type: functional; settings: A549, 48 h, read-out: Activity
# [4] = tested on: SMMC-7721; assay: Antiproliferative activity against human SMMC7721 after 72 hrs by MTT assay; type: functional, cell-based; settings: SMMC-7721, 72 h; procedure, shortened: as §1
# [5] = tested on: A549; assay: Induction of apoptosis in human A549 cells assessed as late apoptotic cells at 2.5 uM after 48 hrs by Annexin V-FITC/propidium iodide staining based flow cytometry (reference value: 2.61%); type: functional
# [6] = tested on: A549; assay: Induction of apoptosis in human A549 cells assessed as necrotic cells at 5 uM after 48 hrs by Annexin V-FITC/propidium iodide staining based flow cytometry (reference value: 0.88%); type: functional
# [7] = tested on: GES1; assay: Antiproliferative activity against human GES-1 after 72 hrs by MTT assay; type: cell-based; settings: ges1, 72 h; procedure, shortened: as §1
# [8] = tested on: NCI-H1975; assay: Induction of apoptosis in human NCI-NCI-H1975 cells assessed as late apoptotic cells at 2.5 uM after 48 hrs by Annexin V-FITC/propidium iodide staining based flow cytometry (reference value: 0.46%); type: functional
# [9] = tested on: PC-9; assay: Induction of apoptosis in human PC9 cells assessed as early apoptotic cells at 5 uM after 48 hrs by Annexin V-FITC/propidium iodide staining based flow cytometry (reference value: 1.36%); type: functional
# Procedure, shortened: (§2)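 PC9 cells seeded in 6-well plates (1~2×10^6 cells/mL), incubated overnight, then exposed to 0, 2.5, 5 or 10µM compound for 48h. Harvested cells stained with Annexin-V-FITC/PI for 30 min and analysed by flow cytometry. Three individual experiments; means ± SD.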
# [10] = tested on: A549; assay: Induction of apoptosis in human A549 cells after 48 hrs by Annexin V-FITC/propidium iodide staining based flow cytometry; type: functional, cell-based
# [11] = tested on: A549; assay: Induction of apoptosis in human A549 cells assessed as early apoptotic cells at 2.5 uM after 48 hrs by Annexin V-FITC/propidium iodide staining based flow cytometry (reference value: 3.63%); type: functional
# [12] = tested on: A549; assay: Inhibition of colony formation in human A549 cells after 7 days by crystal violet staining based microscopic analysis; type: functional, cell-based
# Procedure, shortened: (§3)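 H1975, PC9 and A549 cells seeded at 1×10^3 cells per well and cultured overnight, then given fresh medium with compound at 0, 0.625, 1.25, 2.5, 5 or 10μM for 7 days. Cells fixed, stained with 0.1% crystal violet and imaged by microscopy; dye then dissolved and read on a plate reader. Three experiments; means ± SD.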
# [13] = tested on: PC-9; assay: Inhibition of colony formation in human PC9 cells after 7 days by crystal violet staining based microscopic analysis; type: functional, cell-based; procedure, shortened: as §3
# [14] = target: DCN1-like protein 2 (Homo sapiens, UniProt Q6PH85); assay: Binding affinity to N-terminal GST tagged recombinant DCN2 (unknown origin) (62 to 259 residues) expressed in Escherichia coli BL21(DE3) assessed as reduction in DCN1-FAM-labelled N-terminal acetylated UBE2M (1 to 21 residues) protein-protein interaction after 30 mins by HTRF assay
# Procedure, shortened: (§4)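 HTRF competition: 5nM GST-tagged DCN (1-5) and 5nM AcUBE2M1-21-biotin peptide, with streptavidin-XL665 and anti-GST cryptate, in 100mM phosphate buffer pH 6.5 with 0.02% Tween-20. Cocktail pre-incubated 30min at room temperature, compound added, then 30min more. Excitation 320nm, emission 615/665nm. Ki from three independent repeats, mean ± SD.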
# [15] = tested on: A549; assay: Antiproliferative activity against human A549 by MTT assay; type: functional, cell-based; settings: TDE = time-dependent effect
# [16] = tested on: NCI-H1975; assay: Induction of apoptosis in human NCI-NCI-H1975 cells assessed as viable cells at 5 uM after 48 hrs by Annexin V-FITC/propidium iodide staining based flow cytometry (reference value: 96.1%); type: functional; settings: NCI-H1975, 48 h, read-out: Activity
# [17] = tested on: L02; assay: Antiproliferative activity against human L02 after 72 hrs by MTT assay; type: cell-based; settings: l02, 72 h; procedure, shortened: as §1
# [18] = tested on: NCI-H1975; assay: Induction of apoptosis in human NCI-NCI-H1975 cells assessed as early apoptotic cells at 5 uM after 48 hrs by Annexin V-FITC/propidium iodide staining based flow cytometry (reference value: 2.47%); type: functional
# [19] = tested on: PC-9; assay: Induction of apoptosis in human PC9 cells assessed as necrotic cells at 10 uM after 48 hrs by Annexin V-FITC/propidium iodide staining based flow cytometry (reference value: 1.34%); type: functional; procedure, shortened: as §2
# [20] = tested on: NCI-H1975; assay: Induction of apoptosis in human NCI-NCI-H1975 cells assessed as early apoptotic cells at 10 uM after 48 hrs by Annexin V-FITC/propidium iodide staining based flow cytometry (reference value: 2.47%); type: functional
# [21] = tested on: A549; assay: Induction of apoptosis in human A549 cells assessed as late apoptotic cells at 10 uM after 48 hrs by Annexin V-FITC/propidium iodide staining based flow cytometry (reference value: 2.61%); type: functional
# [22] = target: T1, DCN1-like protein 4 (Homo sapiens, UniProt Q92564); assay: Binding affinity to N-terminal GST tagged recombinant DCN4 (unknown origin) (102 to 292 residues) expressed in Escherichia coli BL21(DE3) assessed as reduction in DCN1/FAM-labelled N-terminal acetylated UBE2M (1 to 21 residues) protein-protein interaction after 30 mins by HTRF assay; procedure, shortened: as §4
# T1 sequence (Q92564 whole entry): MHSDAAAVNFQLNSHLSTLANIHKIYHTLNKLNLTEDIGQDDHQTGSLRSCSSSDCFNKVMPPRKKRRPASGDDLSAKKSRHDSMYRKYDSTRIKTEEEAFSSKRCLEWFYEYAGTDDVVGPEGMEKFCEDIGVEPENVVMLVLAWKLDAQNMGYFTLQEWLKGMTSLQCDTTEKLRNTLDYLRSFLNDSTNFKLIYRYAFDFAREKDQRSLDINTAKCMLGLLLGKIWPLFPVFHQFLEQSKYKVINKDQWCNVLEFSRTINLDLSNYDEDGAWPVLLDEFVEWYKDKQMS
# [23] = tested on: PC-9; assay: Induction of apoptosis in human PC9 cells assessed as early apoptotic cells at 2.5 uM after 48 hrs by Annexin V-FITC/propidium iodide staining based flow cytometry (reference value: 1.36%); type: functional; procedure, shortened: as §2
# [24] = tested on: NCI-H1975; assay: Effect on Cullin3 neddylation in human NCI-H1975 cells transfected with DCN1 siRNA3 by densitometric method; type: functional, cell-based
# Procedure, shortened: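 H1975 or PC9 cells seeded in 6-well plates for 16-24h, transfected with DCN1 siRNA#3 by lipofection, with or without compound, and collected three days later. Western blot for Cullin3, DCN1, NRF2, HO-1 and NQO1, with densitometry normalized to GAPDH. Three individual experiments, means ± SD.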
# [25] = tested on: PC-9; assay: Antiproliferative activity against human PC9 by MTT assay; type: functional, cell-based; procedure, shortened: as §1
# Chain of DCN1-like protein 2 (Q6PH85 whole entry, the tested form may be a part): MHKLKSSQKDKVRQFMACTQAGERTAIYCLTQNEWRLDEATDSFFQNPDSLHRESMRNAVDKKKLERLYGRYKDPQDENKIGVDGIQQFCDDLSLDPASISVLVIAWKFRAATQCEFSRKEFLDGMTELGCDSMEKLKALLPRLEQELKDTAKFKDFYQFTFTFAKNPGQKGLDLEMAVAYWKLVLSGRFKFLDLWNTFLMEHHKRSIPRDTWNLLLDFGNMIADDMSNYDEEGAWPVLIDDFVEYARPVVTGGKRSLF
smiles,measurement,setting,value
C#CCSc1nc(Sc2nccs2)c(C#N)c(-c2ccc(C)cc2)n1,Activity,[1],8.75%
same,Activity,[2],Active
same,viability at 10 µM,[3],15.7%
same,IC50,[4],2450 nM
same,Activity,[5],10.3%
same,Activity,[6],7.02%
same,Activity,[7],Non-Toxic
same,Activity,[8],9.13%
same,Activity,[9],8.15%
same,Activity,[10],Dose-dependent effect
same,Activity,[11],6.21%
same,inhibition,[12],Dose-dependent effect
same,inhibition,[13],Dose-dependent effect
same,Ki,[14],66.2 nM
same,Activity,[15],Tde
same,viability at 5 µM,[16],37.7%
same,Activity,[17],Non-Toxic
same,Activity,[18],28.4%
same,Activity,[19],17.4%
same,Activity,[20],33.2%
same,Activity,[21],81.1%
same,Ki,[22],807 nM
same,Activity,[23],0.64%
same,Activity,[24],inactive
same,IC50,[25],1110 nM
same,Activity,[25]; TDE = time-dependent effect,Tde
